In PubChem BioAssay AID488934 (Broad Institute, 2010) one finds AC50 and caspase activation data, which are given here for 23 compounds.

The term AC50 denotes the midpoint of the concentration-response curve, whichever way the signal moves.

The subject of assay [1] is Mel501 melanoma cells, caspase-3/7 Glo luminescence, 6 h. The assay can be described thus: Caspase-Glo signal, Mel501 melanoma line – cell-based, human Mel501, dry powder, A1 (Bcl2A1) inhibitor project, dose response (AID 488934). The method, boiled down:
(§1)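 Assay system: Human Mel501 melanoma cell line | Quantity: 2500 cells per well | Medium: RPMI-1640, 10% FBS, plus TSA | Times: 6 h compound at 37 °C, 1 h reagent at room temperature | Signal: Luminescence from DEVD-linked luciferin caspase-3/7 substrate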

Assay in assay [2]: as above
Conditions: Mel501 melanoma cells, caspase-3/7 Glo luminescence, 6 h. The method, boiled down:
as §1

The structures appear in SMILES notation. Results filed as inconclusive are left out. The source made the active and inactive calls.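 How the source made its calls: active means compounds raising caspase signal whose fitted AC50 lies at or below the top valid dose tested; inconclusive means flat curve at 30 to 70 percent activity, or a poor fit; inactive means the rest.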

Turning to `Cc1c(C=O)c(C=O)c(C)n1Cc1ccccc1`, the AC50 in assay [1] was > 150 µM (inactive). Same read-out and setting: to `Cc1cccc(NC(=O)/C(C#N)=C/c2cn(CC(=O)NCc3ccco3)c3ccccc23)c1` belongs > 150 µM (inactive). Turning to `Cn1c(=NC(=O)CCl)sc2ccccc21`, the caspase activation in assay [2] (at 150 µM (top of the series)) was 0.601% (inactive). Same read-out and setting: to `Cc1ccc(CS(=O)(=O)c2ncc(Cl)c(C(=O)Nc3nnc(C(C)C)s3)n2)cc1` belongs -1.79% (inactive); to `COc1cc(/C=C(/C#N)c2nc3ccccc3[nH]2)ccc1OCC(=O)Nc1ccccc1C(C)C`, 1.07% (inactive).

In the case of `CCc1cc2c(=O)c(-c3cnn(-c4ccccc4)c3)c(C)oc2cc1OCC(=O)Nc1cccc(C)c1`, the caspase activation in assay [2] (at 150 µM (top of the series)) was 0.716% (inactive). Take `C=C1[C@@H](C)[C@H]2[C@H](Cc3ccccc3)NC(=O)[C@]23OC(=O)/C=C\[C@H](O)CCC[C@@H](C)C/C=C/[C@H]3[C@@H]1O`: in assay [2] (at 150 µM (top of the series)), the caspase activation was 0.77% (inactive). Still for that read-out and setting: to `O=C(CCl)N=c1sccn1Cc1ccccc1Cl` belongs 2.16% (inactive).

For `C=C1[C@@H](C)[C@H]2[C@H](Cc3ccccc3)NC(=O)[C@]23[C@H](OC(C)=O)/C=C/[C@](C)(O)C(=O)[C@@H](C)C/C=C/[C@H]3[C@@H]1O`, the caspase activation in assay [2] (at 150 µM (top of the series)) was 0.757% (inactive). On the same count and under the same terms, to `O=C(Oc1cccc(/C=N/Nc2nc(Nc3ccccc3)nc(N3CCOCC3)n2)c1)c1ccco1` belongs 0.28% (inactive); to `CC(C)(C)n1nc(-c2ccc(Cl)cc2)c2c(N)ncnc21`, 2.25% (inactive); to `CCc1nnc(NC(=O)c2nc(S(=O)(=O)Cc3ccccc3)ncc2Cl)s1`, -0.521% (inactive). The same measure, in the same setting: under `COc1cccc(C(=O)C(C#N)=C(SC)SC)c1` stands -0.394% (inactive). Consider `Cc1cc(C(=O)CCl)c(C)n1CCc1ccc(Cl)cc1`, for which the AC50 in assay [1] is 17.8 µM.

Take `COc1ccc(N(C(=O)CCl)C(C(=O)NCCc2ccccc2)c2cccs2)cc1Cl` (stereo not drawn): in assay [1], the half-maximal activity concentration (AC50) is 30.1 µM. As to `CC(=O)N[C@H]1[C@H](O[C@H]2CC[C@@]3(C)C(CC[C@]4(C)C3CC=C3[C@@H]5CC(C)(C)CC[C@]5(C(=O)OC5OCC(O)C(O)C5O)C(O)C[C@]34C)C2(C)C)O[C@H](COC2OCC(O)C(OC3OCC(O)C(O)C3O)C2O)[C@@H](O[C@@H]2O[C@@H](C)[C@H](O)[C@@H](O)[C@H]2O[C@@H]2O[C@@H](C)[C@H](O)[C@@H](O)[C@H]2O)[C@@H]1O` (stereo partly drawn), the caspase activation in assay [2] (at 135 µM (top of the series)) was -0.618% (inactive). Consider `Nc1nc(F)nc2c1ncn2[C@@H]1O[C@H](CO)[C@@H](O)[C@H]1O`, for which the caspase activation in assay [2] (at 150 µM (top of the series)) is 0.438% (inactive). Regarding `Cc1ccc(Sc2c([N+](=O)[O-])c(=O)n(C)c3ccccc23)cc1`, in assay [1], the AC50 was 69.7 µM. Take `C/C1=C/C(=O)O[C@@H]2C[C@@H](CC[C@H](C)/C=C\CC1)O[C@@](O)(C1CSC(=O)N1)C2` (stereo partly drawn): in assay [2] (at 150 µM (top of the series)), the caspase activation was 0.0337% (inactive).

For `Cc1cccc(CS(=O)(=O)c2ncc(Cl)c(C(=O)Nc3nnc(C(C)C)s3)n2)c1`, in assay [2] (at 150 µM (top of the series)), the caspase activation was -1.69% (inactive).

On to `CCSc1nnc(NC(=O)c2nc(S(=O)(=O)Cc3ccc(F)cc3)ncc2Cl)s1`, for which, in assay [2] (at 150 µM (top of the series)), the caspase activation is -2.12% (inactive).

Take `CCOC(=O)CSC1=N/C(=C/c2ccc(-n3cncn3)cc2)C(=O)N1C(C)=O`: the caspase activation in assay [2] (at 150 µM (top of the series)) was 0.822% (inactive). With `Cc1c(CCOC(=O)c2ccc(N3CCOCC3)c([N+](=O)[O-])c2)sc[n+]1CC#N`, the AC50 in assay [1] was 18.8 µM.
